# Assay outcomes: PubChem BioAssay, several laboratories
# BaF3 tox: parental Ba/F3 cell viability inhibition, counter-screen for JAK2V617F inhibitor project, murine pro-B, CellTiter-Glo luminescence; CellTiter-Glo ATP luminescence; AID 1486, 2009; inhibition, % at 5.6 µM; 1.1% of 220,000 active;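 active = inhibition above a per-campaign cutoff, the mean inhibition of all tested compounds plus 3 SD, cut at about 27% in these data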
# IEC-6 tox: cytotoxicity in IEC-6 intestinal epithelial cells, primary screen, cytotoxicity control for KLF5 inhibitor project, cell-based, luminescence; IEC-6 cytotoxicity, luminescence viability; inhibition, % at 5 µM; 0.78% of 290,000 active; in the data active = inhibition above about 22%
# bCat nuc transl: modulators of beta-catenin nuclear translocation, primary screen, imaging, HeLa cells, immunofluorescence, high-content | nuclear translocation activity, % at 5 µM | 0.3% of 190,000 active;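 active = nuclear translocation activity above 50% at 5 µM, with a well cell count of 50 or more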;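 also: per-cell ratio of nuclear to cytoplasmic median beta-catenin stain intensity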
#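 Technique: fluorescence imaging of beta-catenin antibody stain plus DAPI / Material: human HeLa cell line / Incubation: compound treatment 24 h, 37°C, 5% CO2 / Read-out basis: % activation of per-cell nuclear versus cytoplasmic median beta-catenin signal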
# MT stabilizer: microtubule stabilizers in HeLa cells, primary screen, imaging, high-content imaging. HeLa tubulin immunostaining HCS, 24 h; share of cells brighter than vehicle mean+2SD. % tubulin-high responders, % at 10 µM. 0.83% of 200,000 active. AID 2205, 2009;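 active = plate Z-score above 3 for both tubulin-high and condensed-nucleus cell shares, with cell loss under 80%, at 10 µM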;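 also: anti alpha tubulin signal scored within the nucleus-defined area of each cell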
# KLF5 inh: KLF5 expression inhibitors, primary screen, DLD-1 cells, luminescence | DLD-1 KLF5 promoter-luciferase reporter | inhibition, % at 5 µM | 0.23% of 290,000 active | AID 1700, 2009;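 active = inhibition above a per-plate limit of that plate's mean compound inhibition plus 3 SD, cut at about 60% in these data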;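 also: higher means less KLF5 promoter-driven luciferase light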
# Ba/F3 V617F tox: reduced viability of JAK2V617F-dependent Ba/F3 cells, primary screen, JAK2V617F inhibitor project, cell-based, Ba/F3 EpoR-JAK2V617F, luminescence; ATP luminescence; inhibition, % at 5.6 µM; 1.1% of 220,000 active; AID 1446, 2008;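 active = inhibition above the campaign mean plus 3 SD over all tested compounds, cut at about 24% in these data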;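 also: cytokine-independent growth of Ba/F3 cells driven by EpoR plus mutant JAK2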
# Hits are given with their value; n = inactive; x = not tested or not shown. Hits are enriched below; roughly 2.1% of the tested compounds scored in any of these assays.
SMILES,BaF3 tox,IEC-6 tox,bCat nuc transl,MT stabilizer,KLF5 inh,Ba/F3 V617F tox
C1=C2C[N+]3(CCCC3)CC2Cc2ccc3ccccc3c21 (centres undefined),55,n,x,n,n,64
FC(F)Sc1ccc(-n2cc(-c3ccccc3)[n+]3c2CCC3)cc1,69,n,n,n,n,60
COc1ccc2nc(C)cc(Nc3ccc(C)cc3)c2c1,x,n,x,x,n,x
COc1ccc(CN2C=C3C(=O)C(C)(OC(=O)C4CCCC4)C(=O)C=C3C=C2c2ccsc2)cc1 (centres undefined),x,x,50,x,x,x
CC(=O)n1cc(C(C[N+](=O)[O-])SCCN)c2ccccc21 (centres undefined),n,n,n,25.9,n,n
COc1cccc(/C=N/n2c(SC)nnc2-c2ccccc2)c1O,n,n,90,n,n,n
COC(=O)c1ccc(CNC(=O)COC(=O)COc2ccc(OC)cc2)cc1,n,n,n,n,n,n
CC(C)c1nnc(NC(=O)CSc2nnc(NC(=O)c3c(F)cccc3F)s2)s1,n,n,n,n,n,n
COc1ccc(NC(=O)c2nc(C)c(C3(C)CC(c4cccnc4)=NO3)s2)cc1 (centres undefined),x,x,75.9,x,x,x
O=C(CCn1nnc2ccccc21)NNC(=O)C1CCCCC1,n,n,x,n,n,n
O=C(Nc1ccc(-c2csc(-c3ccccc3)n2)cc1)c1ccccc1Cl,n,n,n,17,n,n
CCCCN1C2=NCCCN2c2cc(C)c(C)cc21,59,n,n,n,n,51
COC(=O)c1ccccc1NC(=O)c1nc(S(=O)(=O)Cc2ccccc2)ncc1Cl,x,n,x,x,n,x
Cc1ccccc1NC(=O)N1c2ccccc2CC1C (centres undefined),n,n,n,n,n,n
CCn1c(SCC#N)nc2ccccc2c1=O,n,n,n,x,n,n
Cc1ccccc1NCC(=O)N/N=C\c1ccc2c(c1)OCO2,n,n,n,n,n,n
CCCc1n(CC(O)COC2CCCCC2)c2ccccc2[n+]1C (centres undefined),54.9,n,n,n,n,26.3
O=C(Nc1ccccc1N1CCCC1)c1ccc([N+](=O)[O-])cc1Cl,n,n,n,n,n,n
C=CC[N+]1(CC#Cc2ccccc2)CCCC1,56.1,n,n,n,n,46.0
Cc1ccc(Nc2nc(C)c(CCC(C)C)c(=O)[nH]2)cc1,n,n,n,n,n,n
COc1ccc(-c2oc3cccnc3c2C#CC2(O)CCCCC2)cc1,x,n,x,x,n,x
OC(COCc1ccco1)CN1CCN(C(c2ccccc2)c2ccccc2)CC1 (centres undefined),n,n,x,n,n,n
COc1ccc(NC(=O)Nc2ccc(C(=O)N3CCOCC3)cc2)c(OC)c1,n,n,n,n,n,n
Cc1ccc(OCC(O)Cn2c(N3CCCCC3)nc3c2c(=O)[nH]c(=O)n3C)cc1C (centres undefined),x,n,x,x,n,x
CCn1c(C)[n+](Cc2ccccc2)c2ccc(Cl)cc21,33,n,n,n,n,28
SMILES,BaF3 tox,IEC-6 tox,bCat nuc transl,MT stabilizer,KLF5 inh,Ba/F3 V617F tox
COc1ccc2cc(CN(C(=O)Nc3ccccc3OC)C3CCCC3)c(=O)[nH]c2c1,n,n,n,n,n,n
COC(=O)c1ccc(CSc2nnc(Nc3ccccc3OC)s2)o1,40.7,n,n,n,n,n
CCOc1cc(C)c(C(C)C)cc1S(=O)(=O)n1cnc(C)c1,n,n,n,18,n,n
COc1cc(C(C[N+](=O)[O-])c2c(N)n(C)c(=O)n(C)c2=O)ccc1O (centres undefined),n,n,n,n,n,n
Cc1sc(NC(=O)C(C)C)c(C(=O)Nc2ccccc2)c1C,n,n,n,n,n,n
Cc1cc(C)cc(OCC(=O)OCC(=O)N2CC(=O)Nc3ccccc32)c1,n,n,n,n,n,n
O=C(COc1ccccc1)Nc1c2c(nn1-c1ccc(F)cc1)CS(=O)(=O)C2,x,n,x,x,n,x
CCOc1ccc(Nc2oc(-c3ccc(Cl)cc3)nc2C#N)cc1,n,n,n,32.8,n,n
O=C(Nc1nc(-c2ccccn2)cs1)c1ccc([N+](=O)[O-])o1,89,n,n,x,n,84
Cc1[nH]c(C)c(S(=O)(=O)NCc2ccco2)c1C(=O)N1CCCCC1,x,n,x,x,n,x
COc1ccc(OC)c(NC(=O)c2cccc(NC(=O)c3ccccc3)c2)c1,x,n,x,x,n,x
Cc1nn(C)c(C)c1CN(C)C(=O)CCCC(=O)O,93,n,n,n,n,n
O=[N+]([O-])c1ccc(N2CCN(C(=S)Nc3ccc(F)cc3)CC2)cc1,n,n,n,n,n,n
CN(CC(=O)NCCc1ccc(S(N)(=O)=O)cc1)S(=O)(=O)c1cccc2nsnc12,x,n,x,x,n,x
Cc1cc(C(=O)NCCCN2CCN(c3cc(Cl)ccc3C)CC2)n(-c2ccccc2)n1,n,n,n,n,n,n
Cc1nnc(SCc2ccccc2CSc2nnc(C)s2)s1,n,n,n,n,n,n
CN(C)CCNC(=O)C12CC3(C)CC(C)(CC(C)(C3)C1)C2,59,n,x,n,n,n
COc1ccc2nc(NC(=O)CN3CCN(C)CC3)sc2c1,n,n,n,n,n,n
Nc1cccc2nc3ccccc3cc12,29,n,x,n,n,41
CN1/C(=C\C(=O)CN2C(=O)NC3(CCCCCC3)C2=O)C(C)(C)c2ccccc21,46,n,x,n,n,41
Cc1ccc2c(c1)c(C)cc[n+]2Cc1ccccc1,70,n,n,n,n,94
CCN1/C(=C/C=C/c2oc3ccc4ccccc4c3[n+]2CC)Oc2ccc3ccccc3c21,68,n,x,80,n,101
Cc1ccc(-c2cn(-c3ccccc3)c3[n+]2CCCS3)cc1,67,n,n,n,n,77
COc1ccc(Cn2c(C)nc3ccc([N+](=O)[O-])cc3c2=O)cc1,x,n,x,x,n,x
O=C(C[N+]1(CC#Cc2ccccc2)CCCCC1)c1ccc(Cl)cc1,38,n,n,n,n,n
CN1/C(=C\C=C2/SC(=S)NC2=O)C(C)(C)c2ccccc21,81,n,n,n,n,65
COc1cccc(Nc2nc(-c3ccc4c(c3)OCCO4)cs2)c1,n,n,n,33.5,n,n
CN(C(=O)c1cccs1)c1ccc(OCC(=O)Nc2ccc(C(=O)O)cc2)cc1,n,n,n,x,n,n
